Where “and” joins values, the source holds several entries; their conditions need not be identical. Equal values may be shown once.
Tested on: U2OS
Assay: Multiplex assay against U2OS
Assay type: toxicity, cell-based
Conditions: human
Outline: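 Live cells were stained at seeding with Hoechst33342, BioTracker Green Microtubule Cytoskeleton Dye, MitoTracker Red and Annexin V Alexa Fluor 680, then imaged on a CQ1 microscope at 37°C and 5% CO2 after compound addition. CellPathfinder machine-learning gating split cells into Hoechst high-intensity objects or normal cells. Normal cells were split into healthy, pyknosed or fragmented nuclei, and pyknosed cells into mitotic or apoptotic. Tubulin, mitochondrial-mass and membrane-permeability phenotypes are per cents of healthy-nucleus cells.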

[1] = 12 h, 1 µM, compound concentration 1 uM
[2] = 12 h, 10 µM, compound concentration 10 uM
[3] = 24 h, 1 µM, compound concentration 1 uM
[4] = 24 h, 10 µM, compound concentration 10 uM
[5] = 48 h, 1 µM, compound concentration 1 uM
[6] = 48 h, 10 µM, compound concentration 10 uM

O=C(O)CCC/C=C\CC1C(O)CC(O)C1/C=C/C(O)COc1cccc(Cl)c1 (configuration not stated) [CLOPROSTENOL]
Population Apoptotic (%) [1]: 77% and 75%
Population Fragmented Nuclei (%) [1]: 30% and 11%
Population Healthy Nuclei (%) [1]: 60% and 82%
Population Hoechst High Intensity Objects (%) [1]: 3% and 0%
Population Membrane Permeable-Phenotype (%) [1]: 2% and 6%
Population Mitochondria Different-Phenotype (%) [1]: 0% and 3%
Population Mitotic Cells (%) [1]: 22% and 25%
Population Normal (%) [1]: 96% and 100%
Population Pyknosed Nuclei (%) [1]: 9% and 6%
Population Tubulin-Different-Phenotype (%) [1]: 1% and 2%
Total Cell Count [1]: 201 and 129
Population Apoptotic (%) [2]: 92% and 45%
Population Healthy Nuclei (%) [2]: 60% and 81%
Population Hoechst High Intensity Objects (%) [2]: 2% and 0%
Population Membrane Permeable-Phenotype (%) [2]: 8% and 9%
Population Mitochondria Different-Phenotype (%) [2]: 1% and 6%
Population Normal (%) [2]: 97% and 100%
Population Pyknosed Nuclei (%) [2]: 10% and 8%
Population Tubulin-Different-Phenotype (%) [2]: 3%
Total Cell Count [2]: 272 and 131
Population Apoptotic (%) [3]: 81% and 75%
Population Fragmented Nuclei (%) [3]: 24% and 15%
Population Healthy Nuclei (%) [3]: 63% and 77%
Population Hoechst High Intensity Objects (%) [3]: 1% and 0%
Population Membrane Permeable-Phenotype (%) [3]: 4% and 6%
Population Mitochondria Different-Phenotype (%) [3]: 2%
Population Mitotic Cells (%) [3]: 18% and 25%
Population Normal (%) [3]: 98% and 100%
Population Pyknosed Nuclei (%) [3]: 11% and 7%
Population Tubulin-Different-Phenotype (%) [3]: 2% and 4%
Total Cell Count [3]: 237 and 157
Population Apoptotic (%) [4]: 90% and 70%
Population Fragmented Nuclei (%) [4]: 23% and 11%
Population Healthy Nuclei (%) [4]: 66% and 82%
Population Hoechst High Intensity Objects (%) [4]: 2% and 0%
Population Membrane Permeable-Phenotype (%) [4]: 7% and 11%
Population Mitochondria Different-Phenotype (%) [4]: 2% and 4%
Population Mitotic Cells (%) [4]: 10% and 30%
Population Normal (%) [4]: 97% and 100%
Population Pyknosed Nuclei (%) [4]: 10% and 5%
Population Tubulin-Different-Phenotype (%) [4]: 3% and 4%
Total Cell Count [4]: 306 and 177
Population Apoptotic (%) [5]: 89% and 81%
Population Fragmented Nuclei (%) [5]: 20% and 11%
Population Healthy Nuclei (%) [5]: 70% and 81%
Population Hoechst High Intensity Objects (%) [5]: 1% and 0%
Population Membrane Permeable-Phenotype (%) [5]: 2% and 6%
Population Mitochondria Different-Phenotype (%) [5]: 1% and 3%
Population Mitotic Cells (%) [5]: 10% and 18%
Population Normal (%) [5]: 98% and 99%
Population Pyknosed Nuclei (%) [5]: 8% and 7%
Population Tubulin-Different-Phenotype (%) [5]: 0% and 2%
Total Cell Count [5]: 344 and 229
Population Apoptotic (%) [6]: 91% and 84%
Population Fragmented Nuclei (%) [6]: 18% and 12%
Population Healthy Nuclei (%) [6]: 67% and 82%
Population Hoechst High Intensity Objects (%) [6]: 3% and 2%
Population Membrane Permeable-Phenotype (%) [6]: 6% and 10%
Population Mitochondria Different-Phenotype (%) [6]: 1% and 2%
Population Mitotic Cells (%) [6]: 8% and 15%
Population Normal (%) [6]: 96% and 97%
Population Pyknosed Nuclei (%) [6]: 14% and 5%
Population Tubulin-Different-Phenotype (%) [6]: 4%
Total Cell Count [6]: 396 and 246

Cc1cc(C(C#N)c2ccc(Cl)cc2)c(Cl)cc1NC(=O)c1cc(I)cc(I)c1O (configuration not stated) [CLOSANTEL]
Population Apoptotic (%) [1]: 40% and 50%
Population Fragmented Nuclei (%) [1]: 1.13% and 2.08%
Population Healthy Nuclei (%) [1]: 90.4% and 86.81%
Population Hoechst High Intensity Objects (%) [1]: 0.19% and 0%
Population Membrane Permeable-Phenotype (%) [1]: 0.62% and 4.8%
Population Mitochondria Different-Phenotype (%) [1]: 0.42% and 3.2%
Population Mitotic Cells (%) [1]: 60% and 50%
Population Normal (%) [1]: 99.81% and 100%
Population Pyknosed Nuclei (%) [1]: 8.47% and 11.11%
Population Tubulin-Different-Phenotype (%) [1]: 1.46% and 0.8%
Population Apoptotic (%) [2]: 37.5% and 50%
Population Fragmented Nuclei (%) [2]: 1.14% and 4.88%
Population Healthy Nuclei (%) [2]: 93.39% and 81.71%
Population Hoechst High Intensity Objects (%) [2]: 0%
Population Membrane Permeable-Phenotype (%) [2]: 0.98% and 2.99%
Population Mitochondria Different-Phenotype (%) [2]: 0.49% and 8.96%
Population Mitotic Cells (%) [2]: 62.5% and 50%
Population Normal (%) [2]: 100%
Population Pyknosed Nuclei (%) [2]: 5.47% and 13.41%
Population Tubulin-Different-Phenotype (%) [2]: 0.73% and 2.24%
Total Cell Count [2]: 439 and 164
Population Apoptotic (%) [3]: 40% and 43.75%
Population Fragmented Nuclei (%) [3]: 1.65% and 4.19%
Population Healthy Nuclei (%) [3]: 90.1% and 86.23%
Population Hoechst High Intensity Objects (%) [3]: 0%
Population Membrane Permeable-Phenotype (%) [3]: 0.61% and 5.56%
Population Mitochondria Different-Phenotype (%) [3]: 0.46% and 6.25%
Population Mitotic Cells (%) [3]: 60% and 56.25%
Population Normal (%) [3]: 100%
Population Pyknosed Nuclei (%) [3]: 8.25% and 9.58%
Population Tubulin-Different-Phenotype (%) [3]: 0.46% and 1.39%
Population Apoptotic (%) [4]: 33.33% and 40%
Population Fragmented Nuclei (%) [4]: 1.76% and 4.91%
Population Healthy Nuclei (%) [4]: 88.75% and 83.93%
Population Hoechst High Intensity Objects (%) [4]: 0%
Population Membrane Permeable-Phenotype (%) [4]: 0% and 2.66%
Population Mitochondria Different-Phenotype (%) [4]: 0% and 4.26%
Population Mitotic Cells (%) [4]: 66.67% and 60%
Population Normal (%) [4]: 100%
Population Pyknosed Nuclei (%) [4]: 9.49% and 11.16%
Population Tubulin-Different-Phenotype (%) [4]: 0.4% and 1.06%
Total Cell Count [4]: 569 and 224
Population Apoptotic (%) [5]: 45.67% and 45.95%
Population Fragmented Nuclei (%) [5]: 3.15% and 4.35%
Population Healthy Nuclei (%) [5]: 87.31% and 83.28%
Population Hoechst High Intensity Objects (%) [5]: 0%
Population Membrane Permeable-Phenotype (%) [5]: 0.6% and 2.01%
Population Mitochondria Different-Phenotype (%) [5]: 0% and 6.02%
Population Mitotic Cells (%) [5]: 54.33% and 54.05%
Population Normal (%) [5]: 100%
Population Pyknosed Nuclei (%) [5]: 9.53% and 12.37%
Population Tubulin-Different-Phenotype (%) [5]: 0.77% and 0%
Population Apoptotic (%) [6]: 36.05% and 34.09%
Population Fragmented Nuclei (%) [6]: 2.74% and 3.02%
Population Healthy Nuclei (%) [6]: 89.14% and 85.93%
Population Hoechst High Intensity Objects (%) [6]: 0.09% and 0%
Population Membrane Permeable-Phenotype (%) [6]: 0.42% and 1.17%
Population Mitochondria Different-Phenotype (%) [6]: 0.11% and 4.97%
Population Mitotic Cells (%) [6]: 63.95% and 65.91%
Population Normal (%) [6]: 99.91% and 100%
Population Pyknosed Nuclei (%) [6]: 8.12% and 11.06%
Population Tubulin-Different-Phenotype (%) [6]: 0.32% and 0.88%
Total Cell Count [6]: 1060 and 398

Source: ChEMBL document CHEMBL5724801, “EUbOPEN Chemogenomics Library - Multiplex” (2024)
